Experimental data reported in PMC3132447 (Diabetes, Obesity & Metabolism, 2011).
Marks after values point to notes of the source that are not given here.

Legend:
[1] = system: obese subjects with type 2 diabetes; test: Postprandial plasma glucose after a standardized test meal; type: in vivo, human; conditions: n = 30; for Time to 10% of total glucose AUC / Time to 20% of total glucose AUC / Time to ΔGLUmax: 0.2 U/kg s.c. before standardized meal, obese T2DM, median
Outline: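 Same crossover, fasting, 0.2 U/kg s.c. premeal dosing and standardized 692-kcal meal. Plasma glucose was sampled at −20, −10 and 0 min, every 10 min to 2 h, then every 15 min to 6 h. AUCs used the linear trapezoidal rule; incremental AUCs and GLUmax used ANOVA (subject, treatment, sequence, period). Ratio 90% CIs used Fieller's theorem on untransformed data; times used Wilcoxon with Hodges–Lehmann 90% CI.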

[2] = Serum insulin analogue concentrations after subcutaneous bolus; type: in vivo, human; conditions: n = 30; for Time to fraction of total insulin AUC (10%) / Time to fraction of total insulin AUC (20%) / Tmax (time to peak insulin concentration) / Insulin AUC0–1 h/AUC0–6 h, geometric mean / Insulin AUC0–2 h/AUC0–6 h, arithmetic mean (value in brackets) / Insulin AUC0–2 h/AUC0–6 h, geometric mean / Insulin AUC0–4 h/AUC0–6 h, arithmetic mean (value in brackets) / Insulin AUC0–4 h/AUC0–6 h, geometric mean: 0.2 U/kg s.c. before standardized meal, obese T2DM; for Time to fraction of total insulin AUC (10%) / Time to fraction of total insulin AUC (20%) / Tmax (time to peak insulin concentration): median; for Insulin AUC0–1 h/AUC0–6 h, geometric mean / Insulin AUC0–2 h/AUC0–6 h, arithmetic mean (value in brackets) / Insulin AUC0–2 h/AUC0–6 h, geometric mean / Insulin AUC0–4 h/AUC0–6 h, arithmetic mean (value in brackets) / Insulin AUC0–4 h/AUC0–6 h, geometric mean: serum analogue
Outline: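 Same crossover and 0.2 U/kg s.c. premeal dosing in obese T2DM (n = 30). Serum test insulin analogue was measured by an analogue-specific kit at a central laboratory over 6 h. Non-compartmental analysis gave Cmax, Tmax and linear-trapezoidal AUC fractions. Ratios with 90% CI used ANOVA on ln-transformed data; times used Hodges–Lehmann 90% CI for median differences.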

NEFA = test: Non-esterified fatty acid; type: in vivo, human; conditions: for Mean NEFA concentration after subsequent increase / Time of lowest mean NEFA concentration: 0.2 U/kg s.c. before standardized meal; for Mean NEFA concentration after subsequent increase: after the nadir, within 6-h period; for Time of lowest mean NEFA concentration / Mean NEFA concentration at start (before decrease): obese T2DM; for Mean NEFA concentration at start (before decrease): baseline
Outline: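 Obese T2DM adults (n = 30) fasted 12 h with oral agents withheld. In a randomized two-way crossover with a 7-day washout, they received 0.2 U/kg s.c. of test insulin analogue within 2 min before a 692-kcal meal (54% carbohydrate, 17% protein, 28% lipid) eaten within 30 min. Plasma NEFA was sampled from −20 min to 6 h by validated kit; mean profiles.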

[3] = system: obese subjects with type 2 diabetes; test: Hypoglycaemia and adverse events; type: in vivo, human; conditions: for Severe hypoglycaemia / Subjects with hypoglycaemia with blood glucose below 56 mg/dl / Subjects with an episode of hypoglycaemia 3–6 h after insulin administration: 0.2 U/kg s.c.; for Subjects with an episode of hypoglycaemia 3–6 h after insulin administration: blood glucose <70 mg/dl
[4] = subcutaneously injected; cited from earlier work
[5] = point estimate (90% CI), Fieller's Theorem, untransformed data
[6] = point estimate (90% CI), Hodges and Lehmann method
[7] = point estimate (90% CI), ln-transformed data

Row | Substance | Time to 10% of total glucose AUC [1] | Time to 20% of total glucose AUC [1] | Time to ΔGLUmax [1] | Time to fraction of total insulin AUC (10%) [2] | Time to fraction of total insulin AUC (20%) [2] | Tmax (time to peak insulin concentration) [2] | Insulin AUC0–1 h/AUC0–6 h, geometric mean [2] [%] | Insulin AUC0–2 h/AUC0–6 h, arithmetic mean (value in brackets) [2] [%] | Insulin AUC0–2 h/AUC0–6 h, geometric mean [2] [%] | Insulin AUC0–4 h/AUC0–6 h, arithmetic mean (value in brackets) [2] [%] | Insulin AUC0–4 h/AUC0–6 h, geometric mean [2] [%] | Mean NEFA concentration after subsequent increase (NEFA) [mmol/L] | Time of lowest mean NEFA concentration (NEFA) [min] | Mean NEFA concentration at start (before decrease) (NEFA) [mmol/L] | Severe hypoglycaemia [3] | Subjects with hypoglycaemia with blood glucose below 56 mg/dl [3] | Subjects with an episode of hypoglycaemia 3–6 h after insulin administration [3] [subjects] | further results
1 | insulin aspart | 40.0 ^† min | 65.0 ^† min | 59.5 ^† min | 60.5 ^† min | 91.0 ^† min | 93.0 ^† min | 11 | 3.6 | 35 | 4.3 | 77 | 0.31 | 120 | 0.51 | no cases of severe hypoglycaemia requiring intervention | eight | 15 | Time of the remaining hypoglycaemia episodes after administration ([3]; episodes outside 3–6 h, one value per episode): 60 min
2 | insulin glulisine | 40.0 ^† min | 67.5 ^† min | 60.0 ^† min | 60.0 ^† min | 90.0 ^† min | 120.0 ^† min | 14 | 3.6 | 36 | 4.3 | 78 | 0.32 | 180 | 0.50 | no cases of severe hypoglycaemia requiring intervention | Five | 10 | GLUmax, mean ratio glulisine/aspart [1, 5]: 94% (90–99); Glucose AUC0–1 h, mean ratio glulisine/aspart [1, 5]: 94% (90–99); Glucose AUC0–1 h/AUC0–6 h, mean ratio glulisine/aspart [1, 5]: 95% (92–99); Glucose AUC0–2 h/AUC0–6 h, mean ratio glulisine/aspart [1, 5]: 96% (94–99); Glucose AUC0–4 h/AUC0–6 h, mean ratio glulisine/aspart [1, 5]: 99% (97–100); Glucose AUC0–6 h, mean ratio glulisine/aspart [1, 5]: 98% (95–104); ΔGLUmax, mean ratio glulisine/aspart [1, 5]: 81% (70–100); Time to 10% of total glucose AUC, median difference glulisine vs aspart [1, 6]: -2 min; Time to 20% of total glucose AUC, median difference glulisine vs aspart [1, 6]: 0 (−4 to 3) min; Time to ΔGLUmax, median difference glulisine vs aspart [1, 6]: -5 min; GLUmax, mean difference glulisine vs aspart ([1]; point estimate (90% CI), analysis of variance, untransformed data): -11 mg/dL; Tmax, median difference glulisine vs aspart [2, 6]: 17 min; Insulin AUC0–1 h/AUC0–6 h, mean ratio glulisine/aspart [2, 7]: 127% (106–152); Insulin AUC0–2 h/AUC0–6 h, mean ratio glulisine/aspart [2, 7]: 103% (95–110); Insulin AUC0–4 h/AUC0–6 h, mean ratio glulisine/aspart [2, 7]: 101% (99–103)
3 | regular human insulin [RHI] |  |  |  |  |  |  |  |  |  |  |  |  |  |  |  |  |  | Duration of action [4]: > 8 h; Time of peak effect after dosing [4]: 3 h
